Measurements as given in article PMC8867604 (European journal of pharmacology, 2020).
Like-named read-outs stand apart in the source and are kept apart here. Residues, ends and D or L forms follow the SMILES beside them. *: point of attachment. Cbz = O=C(OCc1ccccc1)*; OtBu = CC(C)(C)O*

Columns and labels:
Type in all cases: cell-based, human
HEK293 cells = conditions: for IC50: Homo sapiens, HEK293, 24 h, read-out: IC50 (cell viability)
NF-κB [1] = assay: NF-κB luciferase reporter assay, antagonists with TNFα stimulation; conditions: for effect on NF-κB expression / effect on NF-κB pathway activity / mode of action on NF-κB signaling: TNFα stimulated, 24 h; for effect on NF-κB pathway activity: at low micromolar concentrations; for EC50: Homo sapiens, HEK293, 24 h, read-out: EC50 (NF-kB reporter)
MAF1329 ependymoma cells = test system: MAF1329 ependymoma cells
NF-κB [2] = assay: NF-κB luciferase reporter assay, agonists without TNFα; conditions: HEK293 reporter cells, no TNFα, 24 h
Procedure, shortened: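 HEK293 stable NF-κB GFP-luciferase reporter line grown in DMEM with 10% FBS and 1% pen/strep at 37°C, 5% CO2. Seeded 1x10^4/well (96-well) or 1x10^3/well (384-well) 12 h before dosing across a concentration range in fresh medium, with vehicle-only controls. Incubated 24 h, then luminescence read. Drug/vehicle luminescence ratio plotted against log10 concentration to derive EC50. Triplicate or quadruplicate doses, ≥3 experiments.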

[3] = at low micromolar concentrations
[4] = at low or mid-range micromolar concentrations

## O=C(c1ccc(Nc2nccc(-c3cc4ccccc4s3)n2)cc1)N1CCC(N2CCCC2)CC1 [IKK-16]
HEK293 cells
  effect on cell viability: no specific effect
NF-κB [1]; HEK-293 reporter cells
  effect on NF-κB expression: no specific effect

## [O-][S+](c1ccccc1)c1ccc2nnnn2n1 (stereo not drawn) [Ro106–9920]
HEK293 cells
  effect on cell viability: did not result in a decrease of cell viability

## COc1cc(O)cc(O)c1C(=O)/C=C/c1ccccc1 [Cardamonin]
HEK293 cells; [3]
  effect on cell viability: without effecting cell viability
MAF1329 ependymoma cells; C11orf95-RELA fusion positive ependymoma cell culture
  change in cell viability of MAF1329: no change in cell viability
NF-κB [1]
  effect on NF-κB pathway activity: act as agonists and increased pathway activity

## Br.Cc1cc2nc(NCCCO)n(CC(=O)c3cc(C(C)(C)C)c(O)c(C(C)(C)C)c3)c2cc1C [CID 2858522]
HEK293 cells
  cytotoxic effect: no cytotoxic effect
NF-κB [1]; [4]
  effect on NF-κB expression: agonistic effect

## Cc1ccc(S(=O)(=O)/C=C/C#N)cc1 [BAY 11–7082]
HEK293 cells
  cytotoxic effect: no cytotoxic effect
NF-κB [1]; [4]
  effect on NF-κB expression: agonistic effect

## CCNC(=O)[C@H]1O[C@@H](n2cnc3c(N)nc(NCCc4ccc(CCC(=O)O)cc4)nc32)[C@H](O)[C@@H]1O [CGS 21680]
NF-κB [2]
  NF-κB agonist effect: no effect

## Oc1cc(O)cc(/C=C/c2ccc(O)c(O)c2)c1 [Piceatannol]
HEK293 cells
  cytotoxic effect: no cytotoxic effect
  IC50: > 100000 nM
NF-κB [1]
  EC50: > 100000 nM
NF-κB [1]; [4]
  effect on NF-κB expression: agonistic effect

## O=c1cc(-c2ccc(O)c(O)c2)oc2cc(O)cc(O)c12 [Luteolin]
HEK293 cells
  IC50: > 100000 nM
NF-κB [1]; HEK-293 reporter cells
  effect on NF-κB expression: no specific effect
NF-κB [1]
  EC50: 35000 nM

## CC(=O)O[C@@]12C[C@@H](C)[C@@]3(O)[C@@H](C=C(CO)C[C@]4(O)C(=O)C(C)=C[C@@H]34)[C@@H]1C2(C)C [Prostratin]
NF-κB [2]
  concentration at which NF-κB agonist activity was seen: 1000 nM

## CC1=C(O)C(=O)C=C2C1=CC=C1[C@@]2(C)CC[C@@]2(C)[C@@H]3C[C@](C)(C(=O)O)CC[C@]3(C)CC[C@]12C [Celastrol]
HEK293 cells
  IC50: 475 nM
HEK293 cells; [3]
  effect on cell viability: without effecting cell viability
MAF1329 ependymoma cells; Homo sapiens, read-out: IC50 (cell viability of MAF1329)
  IC50: 1700 nM
NF-κB [1]
  EC50: 82 nM
  effect on NF-κB pathway activity: act as agonists and increased pathway activity

## CS(=O)(=O)N1CCN(Cc2cc3nc(-c4cccc5[nH]ncc45)nc(N4CCOCC4)c3s2)CC1 [Pictalisib, 2-(1 H -Indazol-4-yl)-6-(4-methanesulfonyl-piperazin-1-ylmethyl)-4-morpholin-4-yl-thieno[3,2-d]pyrimidine]
HEK293 cells
  IC50: 7470 nM
NF-κB [1]
  EC50: 4270 nM

## CC[C@H](C)[C@H](NC(=O)OCc1ccccc1)C(=O)N[C@@H](CCC(=O)OC(C)(C)C)C(=O)N[C@@H](C)C(=O)N[C@H](C=O)CC(C)C [PSI] (Cbz-IE(OtBu)AL-aldehyde)
HEK293 cells
  effect on cell viability: without effecting cell viability
NF-κB [1]
  effect on NF-κB pathway activity: act as agonists and increased pathway activity

## C[C@]1(CO)CN(c2cc(C(=O)Nc3ccc4c(c3)-c3c(c(C(N)=O)nn3-c3ccc(F)cc3)CC4)c(Cl)cn2)C[C@@]1(C)CO [PF-184]
HEK293 cells
  effect on cell viability: did not result in a decrease of cell viability
NF-κB [1]; HEK-293 reporter cells
  mode of action on NF-κB signaling: work antagonistically

## O=C(Nc1cc(C(F)(F)F)cc(C(F)(F)F)c1)c1cc(Cl)ccc1O [IMD 0354]
HEK293 cells
  IC50: 1560 nM
HEK293 cells; at low concentrations
  effect on cell viability: did not result in a decrease of cell viability
NF-κB [1]; HEK-293 reporter cells
  mode of action on NF-κB signaling: work antagonistically
NF-κB [1]
  EC50: 292 nM

## C=C(C)[C@@H]1CC[C@]2(C(=O)O)CC[C@]3(C)[C@H](CC[C@@H]4[C@@]5(C)CC[C@H](O)C(C)(C)[C@@H]5CC[C@]43C)[C@@H]12 [betulinic acid, Betulinic acid]
NF-κB [2]
  concentration at which NF-κB agonist activity was seen: 100,000 nM

## NC(=O)Nc1sc(-c2ccc(F)cc2)cc1C(N)=O [TCPA-1, 2-[(Aminocarbonyl)amino]-5-(4-fluorophenyl)-3-thiophenecarboxamide]
HEK293 cells; at low concentrations
  effect on cell viability: did not result in a decrease of cell viability
NF-κB [1]
  EC50: < 1 nM

## CC(C)(C)c1ccc(S(=O)(=O)/C=C/C#N)cc1 [BAY 11–7085]
HEK293 cells
  cytotoxic effect: no cytotoxic effect
NF-κB [1]; [4]
  effect on NF-κB expression: agonistic effect
